# Source: ChEMBL document CHEMBL1122570, “Studies on 1,2,3-triazoles. 10. Synthesis and antiallergic properties of 9-oxo-1H,9H-benzothiopyrano[2,3-d]-1,2,3-triazoles and their S-oxides” (1984)
# Test system: Rattus norvegicus
# Experiment: Compound was evaluated for its antiallergic activity in rat passive cutaneous anaphylaxis (PCA) test by the intravenous administration.
# Assay type: functional
# Procedure, shortened: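 Male Sprague–Dawley rats (250–300 g) sensitized intradermally on shaved backs with six twofold dilutions (typically 1:4–1:128) of rat anti-ovalbumin serum in 0.9% saline. After 72 h, compound given iv to groups of six just before iv challenge with 1% ovalbumin plus pontamine sky-blue. Killed at 20 min and wheal diameters measured. Inhibition computed against vehicle controls; ED50 from log-dose regression with 95% confidence limits.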
smiles,measurement,value
O=C1c2ccccc2S(=O)(=O)c2[nH]nnc21,ED50,6.14 mg/kg
O=c1c2ccccc2[s+]([O-])c2[nH]nnc12 (stereo not given),ED50,1.23 mg/kg
Cc1cc2sc3nnnc-3c(O)c2cc1C,ED50,0.43 mg/kg
Cc1ccc2c(c1)C(=O)c1[nH]nnc1S2(=O)=O,ED50,5.88 mg/kg
Cc1cc2c(cc1C)S(=O)(=O)c1nn[nH]c1C2=O,ED50,0.6 mg/kg
Cc1ccc2sc3nnnc-3c(O)c2c1C,ED50,3.18 mg/kg
Oc1c2nnnc-2sc2ccccc12,ED50,1.43 mg/kg
COc1ccc2sc3nnnc-3c(O)c2c1,ED50,1.59 mg/kg
Cc1ccc2c(c1C)C(=O)c1[nH]nnc1S2(=O)=O,ED50,> 1 mg/kg
Cc1ccc2sc3nnnc-3c(O)c2c1,ED50,11.4 mg/kg
